# Data taken from ChEMBL document CHEMBL1687811, “Outbreak of meropenem-resistant Serratia marcescens comediated by chromosomal AmpC beta-lactamase overproduction and outer membrane protein loss” (2010).
# Columns and labels:
# Serratia marcescens [1] = test: Antimicrobial activity against beta-lactamase AmpC producing meropenem-resistant Serratia marcescens by agar dilution method; format: functional
# Procedure, shortened: (§1)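 MICs by agar dilution following CLSI guidelines, with E. coli ATCC 25922 and P. aeruginosa ATCC 27853 as MIC reference strains. Where added, clavulanic acid served as the ESBL inhibitor and phenyl-arginine-β-naphthylamide as the efflux-pump inhibitor, each incorporated into the susceptibility test.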
# Serratia marcescens [2] = test: Antimicrobial activity against Serratia marcescens ATCC 8100 by agar dilution method; format: functional
# Procedure, shortened: (§2)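 MICs by agar dilution following CLSI guidelines, with E. coli ATCC 25922 and P. aeruginosa ATCC 27853 as MIC reference strains. Where an inhibitor was added, boronic acid or cloxacillin served as the AmpC inhibitor.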
# Serratia marcescens [3] = test: Antimicrobial activity against beta-lactamase ompC intact/ompF deficient Serratia marcescens isolate YMC0570 by agar dilution method; format: functional; procedure, shortened: as §1
# Serratia marcescens [4] = test: Antimicrobial activity against beta-lactamase ompC intact/ompF deficient Serratia marcescens isolate YMC0573 by agar dilution method; format: functional; procedure, shortened: as §1
# Serratia marcescens [5] = test: Antimicrobial activity against beta-lactamase ompC intact/ompF deficient Serratia marcescens isolate YMC0583 by agar dilution method; format: functional; procedure, shortened: as §1
# Serratia marcescens [6] = test: Antimicrobial activity against Serratia marcescens ATCC 8100 by agar dilution method in presence of 20 ug/ml of phenyl-arginine-beta-naphthylamide; format: functional; procedure, shortened: as §1
# Serratia marcescens [7] = test: Antimicrobial activity against Serratia marcescens ATCC 8100 by agar dilution method in presence of 250 ug/ml of cloxacillin; format: functional; procedure, shortened: as §2
# Serratia marcescens [8] = test: Antimicrobial activity against beta-lactamase ompC intact/ompF deficient Serratia marcescens isolate YMC0547 by agar dilution method; format: functional; procedure, shortened: as §1
# Serratia marcescens [9] = test: Antimicrobial activity against beta-lactamase AmpC producing meropenem-resistant Serratia marcescens by agar dilution method in presence of 4 ug/ml of clavulanic acid; format: functional; procedure, shortened: as §1
# Serratia marcescens [10] = test: Antimicrobial activity against Serratia marcescens ATCC 8100 by agar dilution method in presence of 4 ug/ml of clavulanic acid; format: functional; procedure, shortened: as §1
# Serratia marcescens [11] = test: Antimicrobial activity against beta-lactamase ompC intact/ompF deficient Serratia marcescens isolate YMC0582 by agar dilution method; format: functional; procedure, shortened: as §1
# Serratia marcescens [12] = test: Antimicrobial activity against beta-lactamase ompC intact/ompF deficient Serratia marcescens isolate YMC0566 by agar dilution method; format: functional; procedure, shortened: as §1
# Serratia marcescens [13] = test: Antimicrobial activity against beta-lactamase ompC intact/ompF deficient Serratia marcescens isolate YMC0584 by agar dilution method; format: functional; procedure, shortened: as §1
# Escherichia coli [14] = test: Antimicrobial activity against azide-resistant Escherichia coli J53 by agar dilution method in presence 4 ug/ml of clavulanic acid; format: functional; procedure, shortened: as §1
# Serratia marcescens [15] = test: Antimicrobial activity against Serratia marcescens ATCC 8100 by agar dilution method in presence of 300 ug/ml of boronic acid; format: functional; procedure, shortened: as §2
# Serratia marcescens [16] = test: Antimicrobial activity against beta-lactamase ompC/ompF deficient Serratia marcescens ATCC 8100 by agar dilution method; format: functional
# Serratia marcescens [17] = test: Antimicrobial activity against beta-lactamase ompC intact/ompF deficient Serratia marcescens isolate YMC0564 by agar dilution method; format: functional; procedure, shortened: as §1
# Serratia marcescens [18] = test: Antimicrobial activity against beta-lactamase ompC intact/ompF deficient Serratia marcescens isolate YMC0579 by agar dilution method; format: functional; procedure, shortened: as §1
# Escherichia coli [19] = test: Antimicrobial activity against azide-resistant Escherichia coli J53 by agar dilution method
compound,measurement,setting,value
GENTAMICIN,MIC,Serratia marcescens [1],32 µg/mL
same,MIC,Serratia marcescens [2],> 256 µg/mL
C[C@@H](O)[C@H]1C(=O)N2C(C(=O)O)=C(SCCNC=N)C[C@H]12 [IMIPENEM ANHYDROUS],MIC,Serratia marcescens [3],4 µg/mL
same,MIC,Serratia marcescens [4],4 µg/mL
same,MIC,Serratia marcescens [5],4 µg/mL
same,MIC,Serratia marcescens [6],4 µg/mL
same,MIC,Serratia marcescens [1],0.12 µg/mL
same,MIC,Serratia marcescens [7],0.094 µg/mL
same,MIC,Serratia marcescens [2],4 µg/mL
same,MIC,Serratia marcescens [8],8 µg/mL
same,MIC,Serratia marcescens [9],0.06 µg/mL
same,MIC,Serratia marcescens [10],4 µg/mL
same,MIC,Serratia marcescens [11],4 µg/mL
same,MIC,Serratia marcescens [12],4 µg/mL
same,MIC,Serratia marcescens [13],8 µg/mL
same,MIC,Escherichia coli [14],0.12 µg/mL
same,MIC,Serratia marcescens [15],0.5 µg/mL
same,MIC,Serratia marcescens [16],0.02 µg/mL
same,MIC,Serratia marcescens [17],4 µg/mL
same,MIC,Serratia marcescens [18],4 µg/mL
CO[C@@]1(NC(=O)Cc2cccs2)C(=O)N2C(C(=O)O)=C(COC(N)=O)CS[C@@H]21 [CEFOXITIN],MIC,Escherichia coli [19],4 µg/mL
same,MIC,Serratia marcescens [1],4 µg/mL
same,MIC,Serratia marcescens [2],> 256 µg/mL
CC(C)(O/N=C(\C(=O)N[C@@H]1C(=O)N2C(C(=O)[O-])=C(C[n+]3ccccc3)CS[C@H]12)c1csc(N)n1)C(=O)O [CEFTAZIDIME],MIC,Escherichia coli [19],0.25 µg/mL
same,MIC,Serratia marcescens [1],2 µg/mL
same,MIC,Serratia marcescens [2],128 µg/mL
C[C@@H](O)[C@H]1C(=O)N2C(C(=O)O)=C(S[C@@H]3CN[C@H](C(=O)N(C)C)C3)[C@H](C)[C@H]12 [MEROPENEM],MIC,Serratia marcescens [3],16 µg/mL
same,MIC,Serratia marcescens [4],16 µg/mL
same,MIC,Serratia marcescens [5],16 µg/mL
same,MIC,Serratia marcescens [6],8 µg/mL
same,MIC,Escherichia coli [19],0.03 µg/mL
same,MIC,Serratia marcescens [1],0.015 µg/mL
same,MIC,Serratia marcescens [7],0.008 µg/mL
same,MIC,Serratia marcescens [2],16 µg/mL
same,MIC,Serratia marcescens [8],32 µg/mL
same,MIC,Serratia marcescens [9],0.015 µg/mL
same,MIC,Serratia marcescens [10],16 µg/mL
same,MIC,Serratia marcescens [11],16 µg/mL
same,MIC,Serratia marcescens [12],16 µg/mL
same,MIC,Serratia marcescens [13],16 µg/mL
same,MIC,Escherichia coli [14],0.015 µg/mL
same,MIC,Serratia marcescens [15],1 µg/mL
same,MIC,Serratia marcescens [16],0.25 µg/mL
same,MIC,Serratia marcescens [17],16 µg/mL
same,MIC,Serratia marcescens [18],16 µg/mL
CCN1CCN(C(=O)N[C@@H](C(=O)N[C@@H]2C(=O)N3[C@@H]2SC(C)(C)[C@@H]3C(=O)O)c2ccccc2)C(=O)C1=O [PIPERACILLIN],MIC,Escherichia coli [19],1 µg/mL
same,MIC,Serratia marcescens [1],> 256 µg/mL
same,MIC,Serratia marcescens [2],> 256 µg/mL
O=C(O)c1cn(C2CC2)c2cc(N3CCNCC3)c(F)cc2c1=O [CIPROFLOXACIN],MIC,Serratia marcescens [1],≤ 0.12 µg/mL
same,MIC,Serratia marcescens [2],8 µg/mL
CO/N=C(\C(=O)N[C@@H]1C(=O)N2C(C(=O)O)=C(COC(C)=O)CS[C@H]12)c1csc(N)n1 [CEFOTAXIME],MIC,Escherichia coli [19],≤ 0.12 µg/mL
same,MIC,Serratia marcescens [1],32 µg/mL
same,MIC,Serratia marcescens [2],> 256 µg/mL
C[C@H]1[C@H](NC(=O)/C(=N\OC(C)(C)C(=O)O)c2csc(N)n2)C(=O)N1S(=O)(=O)O [AZTREONAM],MIC,Serratia marcescens [1],8 µg/mL
same,MIC,Serratia marcescens [2],64 µg/mL
